Source: PubChem
CHOP inh = inhibitors of CHOP promoter induction, primary screen, cell-based, unfolded protein response, luciferase reporter. CHO-K1 CHOP-promoter luciferase, tunicamycin-induced, 15-18 h. inhibition, % at 10 µM. hit rate 3.8% among 220,000. AID 2732, 2010;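 active = compounds that reduced the stress-induced luciferase reporter signal by more than about 70% of percent inhibition, limit read from the data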;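 note: 0% = tunicamycin plus vehicle and 100% = wells without tunicamycin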
MT stabilize HCS = microtubule stabilizers in HeLa cells, primary screen, imaging, high-content imaging | hit rate 0.83% among 200,000 | HeLa tubulin immunostaining HCS, 24 h; share of cells brighter than vehicle mean+2SD | % tubulin-high responders, % at 10 µM | AID 2205, 2009;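 active = plate Z-score above 3 for both tubulin-high and condensed-nucleus cell shares, with cell loss under 80%, at 10 µM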;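 note: anti alpha tubulin signal scored within the nucleus-defined area of each cell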
Autophagy HCS = autophagy modulators in MEF cells, primary screen, imaging, high-content, MEF GFP-LC3 | MEF GFP-LC3 puncta imaging; test concentration mostly 10 µM | calls only at 10 µM (by protocol) | hit rate 0.98% among 190,000 | AID 463193, 2010;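 active = percentage of spot-positive cells more than 3 SD above its plate mean, without a fluorescence outlier flag or 80% toxicity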;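 note: spot-positive cell cutoff set from DMSO-treated cells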
Dynein transport = inhibitors of GR-EGFP nuclear translocation, primary screen, dynein cargo transport inhibitor project, imaging, high-content, 3617.4 mouse cells; test concentration mostly 20 µM; stimulated with dexamethasone, 1 µM; active compounds read low; z-score, hits read low; hit rate 0.47% among 220,000;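 active = plate z-score of nuclear minus cytoplasmic receptor signal below a set negative limit, without overly bright fluorescence or cell loss, cut at about -3.5 in these data, passing the limit was not always enough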;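 note: z-score of nuclear minus cytoplasmic ring GR-EGFP intensity difference per well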
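Also added: dexamethasone, 1.0 µM final. Medium: tet-free, stripped-serum medium. Detection: fixed, Hoechst-stained cells imaged at 10x for EGFP. Read-out: nuclear-to-cytoplasmic GR-EGFP distribution per well. Times: induction 48 h, compound 1 h, agonist 30 min.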
Lmaj promast = Leishmania major promastigote growth inhibition, primary screen. Leishmania major promastigotes, resazurin fluorescence viability. inhibition, % at 10 µM. hit rate 9% among 200,000. AID 1063, 2008; in the data active = inhibition above about 50%;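 note: promastigotes grown with compound for 44 hours at 28 °C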
bCat nuc transl = modulators of beta-catenin nuclear translocation, primary screen, imaging, HeLa cells, immunofluorescence, high-content; nuclear translocation activity, % at 5 µM; hit rate 0.3% among 190,000; AID 1665, 2009;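 active = nuclear translocation activity above 50% at 5 µM, with a well cell count of 50 or more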;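 note: per-cell ratio of nuclear to cytoplasmic median beta-catenin stain intensity; plate controls were DMSO negative control for no effect and GSK-3 inhibitor IX positive control for full effect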
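Assay system: human HeLa cells, native beta-catenin; doses: 5 µM primary, 0.02–20 µM confirmation; incubation: compound treatment 24 h, 37°C, 5% CO2; technique: fluorescence imaging of beta-catenin antibody stain plus DAPI; measure: % activation, nuclear-to-cytoplasmic median beta-catenin signal ratio per cell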
Starred values were filed as active, the others as inactive. Rows were chosen to be rich in hits. Some 12% of all compounds tested hit in one or more screens of this group.

COc1cc(NS(=O)(=O)c2ccc(N/C=C(\C#N)c3nc4cc(Cl)ccc4o3)cc2)nc(OC)n1 was read as CHOP inh 92*, MT stabilize HCS 1, Autophagy HCS inactive, Dynein transport 0.37, Lmaj promast -7 and bCat nuc transl -4.
`CCc1ccc(N(C(=O)c2snc(C(N)=O)c2N)C(C(=O)NCCC(C)C)c2c[nH]c3ccccc23)cc1` (stereo unspecified) gave CHOP inh 86*, MT stabilize HCS 3, Autophagy HCS inactive, Dynein transport 2.4, Lmaj promast -5 and bCat nuc transl 1.
Screening COc1ccc(/C=N\NC(=O)CCN2CCN(c3ccccc3)CC2)cc1OC returned CHOP inh 18, MT stabilize HCS 3, Autophagy HCS inactive, Dynein transport -0.44, Lmaj promast 16 and bCat nuc transl 0.
Screening CCC1C/C(=C/c2ccco2)C(=O)/C(=C/c2ccco2)C1 (stereo unspecified) returned CHOP inh 86*, MT stabilize HCS 6, Autophagy HCS inactive, Dynein transport -6.3, Lmaj promast 15 and bCat nuc transl -2.
Screening O=[N+]([O-])c1ccc(CSc2ncnc3c2ncn3[C@@H]2O[C@H](CO)[C@H](O)C2O)cc1 (stereo partly specified) returned CHOP inh 2.
`O=C/C(=C\Nc1ccc(C(=O)N2CCOCC2)cc1)c1nc2ccccc2o1` gave CHOP inh -7, MT stabilize HCS 4, Autophagy HCS inactive, Dynein transport 0.26, Lmaj promast -11 and bCat nuc transl -1.
Screening CCOC(=O)Cc1csc(NC(=O)c2c(O)c3ccccc3n(CC(C)C)c2=O)n1 returned CHOP inh 85*, MT stabilize HCS 3, Autophagy HCS inactive, Dynein transport 0.73, Lmaj promast 79* and bCat nuc transl 1.
Screening Cc1ccc(-c2cc(C(=O)Nc3ccc(S(=O)(=O)Nc4cc(C)on4)cc3)c3ccccc3n2)c(C)c1 returned CHOP inh 51, MT stabilize HCS 3, Autophagy HCS inactive, Dynein transport 0.11, Lmaj promast -6 and bCat nuc transl 0.
`COc1ccc(/C=N/NC(=O)c2ccc(Cl)cc2)cc1Cn1cc(Cl)cn1` gave CHOP inh 86*, MT stabilize HCS 3, Autophagy HCS inactive, Dynein transport 2.5, Lmaj promast 11 and bCat nuc transl -1.
O=C1CSC(c2ccccc2F)N1c1cc(Cl)ccc1O (stereo unspecified) was read as CHOP inh 11, MT stabilize HCS 4, Autophagy HCS inactive, Dynein transport 0.96, Lmaj promast 1 and bCat nuc transl 1.
`CC(C)c1nc(Cl)c(C#N)c2c1CCCC2` gave CHOP inh 85*, MT stabilize HCS 3, Autophagy HCS inactive, Dynein transport 0.042, Lmaj promast -4 and bCat nuc transl -1.
Screening O=C(NC1CC1)C1=C[C@@H](C2CCCCC2)C[C@@H](OCc2ccc(CO)cc2)O1 returned CHOP inh 21, MT stabilize HCS 1, Autophagy HCS inactive, Dynein transport 0.1, Lmaj promast 98* and bCat nuc transl -1.
`CCOc1cc([C@@H]2C[C@H]3CN(c4ccccc4)C(=O)[C@]34CCCN24)ccc1OC` gave CHOP inh 84*, MT stabilize HCS 5, Autophagy HCS inactive, Dynein transport -0.47, Lmaj promast 2 and bCat nuc transl -1.
For O=C(CN1CCCc2ccccc21)N/N=C/c1ccccc1O the results were CHOP inh 34, MT stabilize HCS 5, Autophagy HCS inactive, Dynein transport 0.98, Lmaj promast 99* and bCat nuc transl 0.
O=S(=O)(c1ccc(F)cc1)N(CCO)CC(O)Cn1c2ccccc2c2ccccc21 (stereo unspecified) was read as CHOP inh 73*, MT stabilize HCS 3, Autophagy HCS inactive, Dynein transport 0.0031, Lmaj promast 25 and bCat nuc transl 0.
For COc1cc(/C=N/Nc2nc(Nc3ccccc3)nc(N3CCOCC3)n2)ccc1OC(=O)c1ccco1 the results were CHOP inh -30, MT stabilize HCS 6, Autophagy HCS inactive, Dynein transport -0.41 and Lmaj promast 22.
O=C(CSc1nc2ncc(Cl)cc2[nH]1)c1c[nH]c2ccccc12 was read as CHOP inh 26, Dynein transport -0.24 and bCat nuc transl -1.
Screening COc1ccc(O)c(/C=c2/sc3nc4cc(C)c(C)cc4n3c2=O)c1 returned CHOP inh 22, MT stabilize HCS 6, Autophagy HCS inactive, Dynein transport -0.55, Lmaj promast -8 and bCat nuc transl 0.
For N#C/C(=C/c1ccc(Br)o1)C(N)=O the results were CHOP inh 2, MT stabilize HCS 2, Autophagy HCS inactive, Dynein transport -0.32, Lmaj promast -5 and bCat nuc transl -3.
`CN(C)c1ccc(C(=O)OCc2ccccc2)cc1` gave CHOP inh 50, MT stabilize HCS 2, Autophagy HCS inactive, Dynein transport 1.9 and Lmaj promast -7.
`CNc1nnc(Sc2ncccc2[N+](=O)[O-])s1` gave CHOP inh -36, Dynein transport 0.21 and bCat nuc transl 1.
`COc1cc(CNc2ncnc3c2[nH]c2ccc(C)cc23)cc(OC)c1` gave CHOP inh 20, Dynein transport -0.65 and bCat nuc transl -1.
For CCOc1ccc2c(c1)-c1c(ssc1=S)C(C)(C)N2C(=O)CSC1=NCCS1 the results were CHOP inh 52, MT stabilize HCS 3, Autophagy HCS inactive, Dynein transport -1.2, Lmaj promast 96* and bCat nuc transl 1.
Screening CC(C(=O)OCc1nnc(-c2ccccc2)o1)N1C(=O)C2CCCCC2C1=O (stereo unspecified) returned CHOP inh 0, MT stabilize HCS 4, Autophagy HCS inactive, Dynein transport 0.49, Lmaj promast 0 and bCat nuc transl -1.
`CN(CCc1nc2ccc(Cl)cc2[nH]1)Cc1nc(CC2CC2)no1` gave CHOP inh 28, MT stabilize HCS 3, Autophagy HCS inactive, Dynein transport 2.1, Lmaj promast 4 and bCat nuc transl 2.
Screening Cn1c(C(=O)N2CCCc3ccccc32)cc2sccc21 returned CHOP inh 30, MT stabilize HCS 4, Autophagy HCS inactive, Dynein transport -0.91 and Lmaj promast 1.
`COc1cccc(CN2CCC(C(=O)N3CCN(c4ccccc4F)CC3)CC2)c1` gave CHOP inh 40, MT stabilize HCS 3, Autophagy HCS inactive, Dynein transport -0.66, Lmaj promast 89* and bCat nuc transl 0.
CCN(Cc1ccccc1)C(=O)CCc1nc(-c2ccc(C)cc2)no1 was read as CHOP inh 71*, MT stabilize HCS 2, Autophagy HCS inactive, Dynein transport 0.13, Lmaj promast -1 and bCat nuc transl 3.
